UBC13 polyUb: blocks human UBC13 polyubiquitin chain formation; P61088; TR-FRET; inhibition, % at 20 µM; actives 0.47% (n = 330,000); in the data active = inhibition above about 45%, passing the limit was not always enough
Target sequence (P61088 whole entry, looked up): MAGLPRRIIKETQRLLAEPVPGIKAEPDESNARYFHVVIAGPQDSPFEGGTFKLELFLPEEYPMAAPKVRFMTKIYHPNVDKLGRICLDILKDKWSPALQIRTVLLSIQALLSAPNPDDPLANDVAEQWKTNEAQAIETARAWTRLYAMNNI
PP1 counter: counter-screen for PP5 inhibitors: inhibitors of human PP1-alpha; actives 0.9% (n = 320,000); P62136; purified PP1alpha, OMFP fluorescence; inhibition, % at 6.7 µM;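 active = inhibition above the mean inhibition of all tested compounds plus 3 SD, computed separately for each screening campaign, cut at about 15% in these data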
Target sequence (P62136 whole entry, looked up): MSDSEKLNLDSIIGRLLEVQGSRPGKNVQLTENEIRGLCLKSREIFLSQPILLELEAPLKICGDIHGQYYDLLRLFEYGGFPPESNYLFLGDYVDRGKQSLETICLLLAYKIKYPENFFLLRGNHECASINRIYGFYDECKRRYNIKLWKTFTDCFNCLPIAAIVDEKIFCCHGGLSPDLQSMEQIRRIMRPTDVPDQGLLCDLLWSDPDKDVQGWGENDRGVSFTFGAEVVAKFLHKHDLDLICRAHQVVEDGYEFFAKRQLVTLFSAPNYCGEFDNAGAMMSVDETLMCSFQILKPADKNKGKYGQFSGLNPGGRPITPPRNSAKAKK
PP5 inh: PP5 (human) phosphatase inhibition; P53041; purified PP5c, OMFP substrate fluorescence; inhibition, % at 6.7 µM; actives 0.18% (n = 320,000); AID 1987;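 active = inhibition above the campaign's mean inhibition across all tested compounds plus 3 SD, cut at about 9.5% in these data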
UCH37 DUB inh: human UCH37 deubiquitinating enzyme inhibition. AID 588478. Q9Y5K5. actives 0.33% (n = 330,000). inhibition, % (no concentration beside the values). purified proteasome/UCH37, Ub-AMC cleavage fluorescence;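 active = mean inhibition over replicate wells above about 20%, limit read from the data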
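Assay system: Proteasome-bound UCH37. Buffer or medium: pH 7.4 Tris-HCl (50 mM) with ovalbumin, ATP-MgCl2, DTT. Incubation: 30 min preincubation with enzyme, 25 min cleavage at room temperature. Measured by: fluorescence, ex 355 nm, em 460 nm. Read-out basis: percent inhibition. Control set: wells without proteasome as full block, compound-free enzyme plus substrate as uninhibited.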
PREPL inhibitor: inhibitors of human prolyl oligopeptidase-like enzyme PREPL | recombinant PREPL, fluorescence polarization activity-based probe | inhibition, % at 5.96 µM | actives 0.68% (n = 320,000) | AID 2751
Fh CTSL1 inh: counter-screen for PFM18AAP inhibitors: inhibitors of F. hepatica cathepsin L1; inhibition, % at 5.96 µM; actives 0.49% (n = 300,000); AID 1906; recombinant F. hepatica cathepsin L1, Z-Leu-Arg-MCA fluorescence;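 active = inhibition above the mean of all tested compounds plus 3 SD, set per screening campaign, cut at about 17% in these data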
PP1 confirm: human PP1 phosphatase inhibition, confirmation. shares compounds with PP1 counter. purified PP1alpha, OMFP substrate fluorescence. inhibition, % at 6.7 µM. actives 52% (n = 1,900);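 active = mean PP1 inhibition above a set limit taken from the earlier primary screen, cut at about 15% in these data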
PP5 inh counter: counter-screen for PP1 inhibitors: human PP5 phosphatase inhibition; purified PP5c, OMFP fluorescence; inhibition, % at 6.7 µM; AID 2360; actives 4% (n = 1,900); shares compounds with PP1 counter;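 active = mean PP5 inhibition over triplicate wells above about 9.5% taken from the earlier PP1 screen, limit read from the data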
PREPL confirm: confirmation of human PREPL enzyme inhibitors. shares compounds with PREPL inhibitor. recombinant PREPL, fluorescence polarization activity probe. inhibition, % at 5.96 µM. actives 67% (n = 2,000). AID 2803
Casp3 counter: caspase-3 inhibition (UBC13 counter-screen); shares compounds with UBC13 polyUb; actives 4% (n = 1,400); AID 488856; Recombinant caspase-3, Caspase-Glo 3/7 luminescence, 60 min; inhibition, % at 20 µM;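 active = mean inhibition across replicates above about 26%, limit read from the data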
Target sequence (P42574 whole entry, looked up): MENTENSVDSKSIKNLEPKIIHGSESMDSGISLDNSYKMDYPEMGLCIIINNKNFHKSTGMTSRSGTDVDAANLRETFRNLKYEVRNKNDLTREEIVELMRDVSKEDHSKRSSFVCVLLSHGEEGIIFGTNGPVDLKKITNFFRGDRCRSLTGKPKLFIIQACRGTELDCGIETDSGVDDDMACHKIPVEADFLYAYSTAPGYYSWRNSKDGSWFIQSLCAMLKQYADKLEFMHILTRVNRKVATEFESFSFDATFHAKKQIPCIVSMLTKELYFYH
UBC13 conf: confirmation of human UBC13 polyubiquitin inhibitors | UBC13 polyubiquitination, TR-FRET, biochemical | shares compounds with UBC13 polyUb | inhibition, % at 10 µM | actives 68% (n = 1,400) | AID 488859; in the data active = inhibition above about 45%
UCH37 reconfirm: UCH37 Ub-AMC cleavage inhibition, confirmed; shares compounds with UCH37 DUB inh; Proteasome-bound UCH37, Ub-AMC cleavage fluorescence; inhibition, % at 20 µM; actives 27% (n = 480);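 active = average inhibition over replicates above about 50%, so the earlier screening hit is confirmed, limit read from the data; inactive = the rest, counted as false positives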;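 note: based on cleavage rate fitted by regression over a 30 min kinetic read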
Of the large screens only hits and unclear results are named; the others gave an inactive call (follow-up assays come after a bar, where shown); ! = a repeat was not active. Sampled rows, rich in hits. Any-hit rate of the full collection: about 2.3%. Cut-off read from the data, not from the text of the source, unless noted: active = inhibition above about 43%; inactive = the rest.

Cc1ccc2nc(NN=Cc3ccc([N+](=O)[O-])o3)nc(-c3ccccc3)c2c1	none (no result: UBC13 polyUb, PP1 counter, PP5 inh, PREPL inhibitor, Fh CTSL1 inh)
CC(C)C(NC(=O)C12CC3CC(CC(C3)C1)C2)C(=O)NN=CC1=C(N2CCOCC2)/C(=C\c2ccc([N+](=O)[O-])cc2)CC1 (stereo not drawn)	none (no result: UBC13 polyUb, PP1 counter, PP5 inh, PREPL inhibitor, Fh CTSL1 inh)
CC(CC(=O)Nc1cccc2c1CCCC2)=NNC(=O)c1ccccc1N	none (no result: UBC13 polyUb, PP1 counter, PP5 inh, PREPL inhibitor, Fh CTSL1 inh)
COc1ccc(C=NNC(=O)c2nn(-c3ccccc3)c(=O)c3c(N)scc23)cc1	none (no result: UBC13 polyUb, PP1 counter, PP5 inh, PREPL inhibitor, Fh CTSL1 inh)
Cc1ccc2c(c1)Oc1ccc([N+](=O)[O-])cc1C(=O)N2	none
CCCCCc1cc(=O)oc2c(C(CCN3CCCCC3)c3ccc4c(c3)OCO4)c(OC)cc(OC)c12 (stereo not drawn)	none
CCCCCCSc1cc(-c2nc3cc(C)ccn3c2NC2CCCCC2)ccc1OC	UBC13 polyUb 51, PP1 counter 22 | PP1 confirm inactive | PP5 inh counter inactive | Casp3 counter inactive | UBC13 conf inactive
C=Cc1c(C)c2cc3[nH]c(cc4nc(cc5nc(cc1[nH]2)C(C)=C5CCC(=O)O)C(CCC(=O)O)=C4C)c(C)c3C=C	PP1 counter 61, UCH37 DUB inh 47! | PP1 confirm 41 | PP5 inh counter inactive | UCH37 reconfirm 100
CCC(CO)Oc1cc(NCc2ccccc2C(F)(F)F)c2ncn(C(C)C)c2c1 (stereo not drawn)	PREPL inhibitor 48 (no result: PP1 counter, PP5 inh, Fh CTSL1 inh) | PREPL confirm inactive
Cc1cccc(OCCn2ccnc2)c1	none
CCCCCCCCCCOC(=O)Cn1c(COc2ccccc2)[n+](C)c2ccccc21	UBC13 polyUb 59, PP1 counter 36 (no result: UCH37 DUB inh) | PP1 confirm inactive | PP5 inh counter inactive | Casp3 counter inactive | UBC13 conf 70
Cc1ccc(C2(C)NC(=O)N(CC(=O)Nc3ccc4[nH]c(=O)[nH]c4c3)C2=O)cc1 (stereo not drawn)	PREPL inhibitor 46 | PREPL confirm inactive
CC(=O)N1CCC(=NNc2nc3ccccc3[nH]2)CC1	PREPL inhibitor 54 | PREPL confirm inactive
CCCCCCCCCCOC(=O)Cn1c(COc2ccccc2C)[n+](C)c2ccccc21	UBC13 polyUb 45, PP1 counter 44 (no result: UCH37 DUB inh) | PP1 confirm 16 | PP5 inh counter inactive | Casp3 counter inactive | UBC13 conf inactive
COc1cc2nc(Nc3ccc(C)c(C)c3)nc(N)c2cc1OC	PREPL inhibitor 52 | PREPL confirm 51
CCN1/C(=C/C(C)=C/c2sc3ccccc3[n+]2CC)Sc2ccccc21	PP1 counter 23, PP5 inh 10, UCH37 DUB inh 28 | PP1 confirm inactive | PP5 inh counter inactive | UCH37 reconfirm inactive
Cc1ccccc1OCC(=O)NN=Cc1sc(=O)n(Cc2cccc(C(=O)O)c2)c1Cl	none (no result: UBC13 polyUb, PP1 counter, PP5 inh, PREPL inhibitor, Fh CTSL1 inh)
C#CCOCCOCCOCCNc1nc(N2CCN(C(=O)CCCCCCCCCCNC(=O)[C@H]([C@@H](C)CC)n3cc(CCCCN=C(N)N)nn3)CC2)nc(N2CCN(C(=O)CCCCCCCCCCNC(=O)[C@H](CCCCN)n3cc(C)nn3)CC2)n1	UBC13 polyUb 124, PP1 counter 70, PREPL inhibitor 45 (no result: UCH37 DUB inh) | PP1 confirm 57 | PP5 inh counter inactive | PREPL confirm 55 | Casp3 counter inactive | UBC13 conf 127
Cc1onc(-c2ccccc2)c1C(=O)NN=C/C=C/c1ccccc1	none (no result: UBC13 polyUb, PP1 counter, PP5 inh, PREPL inhibitor, Fh CTSL1 inh)
CC(C)(C)c1ccc(C=NOCC(=O)NCc2ccccc2)cc1	none (no result: UBC13 polyUb, PP1 counter, PP5 inh, PREPL inhibitor, Fh CTSL1 inh)
C#CCOCCOCCOCCNc1nc(N2CCN(C(=O)CCCCCCCCCCNC(=O)Cn3cc(CCCCCN)nn3)CC2)nc(N2CCN(C(=O)CCCCCCCCCCNC(=O)[C@H]([C@@H](C)CC)n3cc(CCCCN=C(N)N)nn3)CC2)n1	UBC13 polyUb 121, PP1 counter 70, PREPL inhibitor 68 | PP1 confirm 55 | PP5 inh counter inactive | PREPL confirm 62 | Casp3 counter inactive | UBC13 conf 124
O=C(COC(=O)c1ccc(F)cc1F)Nc1cccnc1Cl	none (no result: Fh CTSL1 inh)
NC(=O)Cn1cc(C=NNS(=O)(=O)c2ccc(Cl)cc2)c2ccccc21	none (no result: UBC13 polyUb, PP1 counter, PP5 inh, PREPL inhibitor, Fh CTSL1 inh)
CCCCCCCCCCOC(=O)Cn1c(COc2cccc(C)c2)[n+](C)c2ccccc21	UBC13 polyUb 52, PP1 counter 42 (no result: UCH37 DUB inh) | PP1 confirm 16 | PP5 inh counter inactive | Casp3 counter inactive | UBC13 conf 68
CCCCn1cnc2c(c(-c3ccccc3)c(-c3ccccc3)n2Cc2ccco2)c1=N	none
C#CCOCCOCCOCCNc1nc(N2CCN(C(=O)CCCCCCCCCCNC(=O)[C@H]([C@@H](C)CC)n3cc(CCCCCN)nn3)CC2)nc(N2CCN(C(=O)CCCCCCCCCCNC(=O)[C@H]([C@@H](C)CC)n3cc(CCCCN=C(N)N)nn3)CC2)n1	UBC13 polyUb 125, PP1 counter 70, PREPL inhibitor 63 | PP1 confirm 45 | PP5 inh counter inactive | PREPL confirm 57 | Casp3 counter inactive | UBC13 conf 128
CC[C@@H](C)[C@H](CNC)NC[C@@H](Cc1cccc2ccccc12)NCCc1cccc(C(F)(F)F)c1	UBC13 polyUb 60, PP1 counter 25 | PP1 confirm inactive | PP5 inh counter inactive | Casp3 counter inactive | UBC13 conf 100
NC(N)=N/N=C/c1ccc(OCc2ccccc2)c(OCc2ccccc2)c1	UBC13 polyUb 110, PP1 counter 35 (no result: UCH37 DUB inh) | PP1 confirm 35 | PP5 inh counter inactive | Casp3 counter inactive | UBC13 conf 125
C#CCOCCOCCOCCNc1nc(N2CCN(C(=O)CCCCCCCCCCNC(=O)[C@H](CO)n3cc(CCCSC)nn3)CC2)nc(N2CCN(C(=O)CCCCCCCCCCNC(=O)[C@H](CCCN=C(N)N)n3cc(C[C@@H](C)CC)nn3)CC2)n1	UBC13 polyUb 122, PP1 counter 46 (no result: UCH37 DUB inh) | PP1 confirm 30 | PP5 inh counter inactive | Casp3 counter inactive | UBC13 conf 121
CCC(CO)Oc1cc(NCc2ccccc2)c2ncn(C(C)C)c2c1 (stereo not drawn)	none (no result: PP1 counter, PP5 inh, Fh CTSL1 inh)
Cc1ccc(C=NN2CCN(c3ccccc3)CC2)cc1	none (no result: UBC13 polyUb, PP1 counter, PP5 inh, PREPL inhibitor, Fh CTSL1 inh)
N#Cc1c(N=Cc2cc3ccccc3s2)sc2c1CCC2	none (no result: UBC13 polyUb, PP1 counter, PP5 inh, PREPL inhibitor, Fh CTSL1 inh)
N=C1/C(=C/c2ccc(-c3cccc(C(=O)O)c3)o2)C(=O)N=C2SC=C(c3ccccc3)N12	PP1 counter 72, UCH37 DUB inh 26 | PP1 confirm 44 | PP5 inh counter inactive | UCH37 reconfirm 66
NC(=O)/C(=C/c1ccco1)NC(=O)/C=C/c1ccccc1	none
O=C1/C(=C/C=C/c2ccco2)SC(=S)N1NS(=O)(=O)c1ccccc1	UBC13 polyUb 51, PP1 counter 21 | PP1 confirm inactive | PP5 inh counter inactive | Casp3 counter inactive | UBC13 conf inactive
O=C(O)C(c1ccccc1)N1C(=O)/C(=C\c2ccc(-c3ccccc3Cl)o2)SC1=S (stereo not drawn)	PP1 counter 27, UCH37 DUB inh 38 | PP1 confirm 36 | PP5 inh counter inactive | UCH37 reconfirm 100
COC(=O)c1ccc2nc(C)cc(Nc3ccc(N(C)C)cc3)c2c1	PREPL inhibitor 50 | PREPL confirm inactive
COc1cccc(C=NNc2ncc(C)c(=O)[nH]2)c1OC	none (no result: UBC13 polyUb, PP1 counter, PP5 inh, PREPL inhibitor, Fh CTSL1 inh)
O=C(NN=Cc1cc(Cl)cc(Cl)c1O)c1ccncc1	none (no result: UBC13 polyUb, PP1 counter, PP5 inh, PREPL inhibitor, Fh CTSL1 inh)
O=C(COc1ccccc1)Nc1nnc(-c2ccc(F)cc2)o1	none
C=CCn1c(N)c(-c2nc3ccccc3n2C)sc1=S	PREPL inhibitor 44 | PREPL confirm inactive
C#CCOCCOCCOCCNc1nc(N2CCN(C(=O)CCCCCCCCCCNC(=O)[C@H]([C@@H](C)CC)n3cc(CCCCCN)nn3)CC2)nc(N2CCN(C(=O)CCCCCCCCCCNC(=O)[C@H](CO)n3cc(CCCCCN)nn3)CC2)n1	UBC13 polyUb 120, PP1 counter 53, PREPL inhibitor 50 (no result: UCH37 DUB inh) | PP1 confirm 26 | PP5 inh counter inactive | PREPL confirm 51 | Casp3 counter inactive | UBC13 conf 124

Screening data from PubChem.
